# TAAR1 agonist: human TAAR1 agonists, primary screen, Fluo-8 calcium fluorescence, CHO RD-HGA16 cells. vehicle wells 0%, saturating PEA agonist 100%. activation, % at 3 µM. 360,000 compounds, 0.99% hits. AID 624467, 2012;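 active = activation above the mean activation of all test compounds in the run plus 3 SD, cut at about 38% in these data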
# Target sequence (Q96RJ0 whole entry, looked up): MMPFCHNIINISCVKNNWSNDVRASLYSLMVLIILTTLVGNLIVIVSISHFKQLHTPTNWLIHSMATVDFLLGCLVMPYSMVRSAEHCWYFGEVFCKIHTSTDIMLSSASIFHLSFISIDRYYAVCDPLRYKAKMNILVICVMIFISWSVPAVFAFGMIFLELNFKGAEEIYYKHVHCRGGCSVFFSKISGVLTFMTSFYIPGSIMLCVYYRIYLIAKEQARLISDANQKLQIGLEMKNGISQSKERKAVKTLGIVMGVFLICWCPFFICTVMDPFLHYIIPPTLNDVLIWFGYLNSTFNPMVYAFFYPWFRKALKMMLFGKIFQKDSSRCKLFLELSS
#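 System: CHO-derived RD-HGA16 cells with stable Gα16 and human TAAR1. Times: 17-24 h plating, Fluo-8 75 min 37 °C, 30 min RT. Measured by: calcium-sensitive Fluo-8 signal, excitation 470-495, emission 515-575 nm. Read-out basis: % activation relative to PEA EC100 response. Control set: DMSO and PEA EC100. Repeats: no replicates (n 1).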
# CHRM1 agonist: human M1 muscarinic receptor agonists, primary screen, Fluo-8 calcium fluorescence, CHO-K1 cells, HTS | Muscarinic acetylcholine receptor M1 (Homo sapiens), P11229 | CHO-K1 hM1, agonist mode; 0% DMSO, 100% acetylcholine EC100 | activation, % at 3 µM | 360,000 compounds, 0.33% hits | AID 588814, 2011;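 active = activation above the run's mean compound activation plus 3 SD, cut at about 16% in these data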;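 note: peak over basal fluorescence ratio within a 140 s kinetic read after compound addition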
# CHRM1 antagonist: human M1 muscarinic receptor antagonists, primary screen, CHO-K1 cells, Fluo-8 calcium fluorescence, 1536-well; CHO-K1 hM1, ACh EC80 antagonist; inhibition, % at 3 µM; Muscarinic acetylcholine receptor M1 (Homo sapiens), P11229; 360,000 compounds, 1.3% hits;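 active = percent inhibition above its own plate's cutoff, namely the mean of that plate's compound wells plus 3 SD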;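 note: peak over basal fluorescence ratio during 140 s after agonist addition; 0% = ACh EC80 plus DMSO and 100% = DMSO alone without agonist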
# TAAR1 antagonist: human TAAR1 antagonists, primary screen, Fluo-8 calcium fluorescence, CHO RD-HGA16 cells; 360,000 compounds, 1.5% hits; inhibition, % at 3 µM; antagonist; AID 624466, 2012; Trace amine-associated receptor 1 (Homo sapiens), Q96RJ0;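 active = inhibition above a per-plate cutoff, the mean inhibition of test compounds on that plate plus 3 SD, cut at about 49% in these data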;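 note: 0% = DMSO plus EC80 beta-PEA response and 100% = DMSO alone without agonist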
#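 Assay system: CHO-derived RD-HGA16 cells stably expressing human TAAR1 plus Gα16. Timing: 140 s kinetic read after compound, 140 s after agonist. Technique: kinetic Fluo-8 calcium fluorescence measurement. Measure: % inhibition of agonist calcium response.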
# CHRM1 PAM: human M1 muscarinic receptor positive allosteric modulators, primary screen, CHO-K1 cells, Fluo-8 calcium fluorescence, 1536-well; CHO-K1 hM1, ACh EC20; 0% = ACh EC20, 100% = maximal ACh; activation, % at 3 µM; 360,000 compounds, 0.088% hits; in the data active = activation above about 19%, passing the limit was not always enough
# nonsel antag count: nonselective antagonists in TAAR1 counter-screen cells, counter-screen for hTAAR1 antagonist project, cell-based, fluorescence, calcium. shares compounds with TAAR1 antagonist. counterscreen cell line, antagonist mode. inhibition, % at 3 µM. 2,400 compounds, 77% hits; in the data active = inhibition above about 22%;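 note: CHO-Ga16 host cells stimulated with ATP at an EC80 level; 0% = agonist EC80 plus vehicle and 100% = vehicle without agonist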
# TAAR1 ant conf: human TAAR1 antagonists, retest of hits, confirmation, cell-based, fluorescence | TAAR1-expressing cells, fluorescence antagonist read-out | shares compounds with TAAR1 antagonist | 2,400 compounds, 40% hits | inhibition, % at 3 µM; in the data active = inhibition above about 49%;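 note: CHO-Ga16 host cells challenged with agonist PEA near its EC80; 0% = agonist at EC80 plus vehicle and 100% = vehicle with no agonist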
# Ga16 nonsel ag: calcium activation in Ga16-expressing cells, counter-screen for TAAR1 antagonist project, cell-based, fluorescence; shares compounds with TAAR1 antagonist; AID 651953, 2012; 2,400 compounds, 18% hits; activation, % at 3 µM; agonist counterscreen; in the data active = activation above about 12%;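 note: 0% = vehicle wells and 100% = saturating stimulus response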
# TAAR1 ag counter: TAAR1 activation by candidate antagonists – cell-based, fluorescence, counter-screen for TAAR1 antagonist project; activation, % at 3 µM; AID 651955, 2012; hTAAR1 cell line, agonist mode; shares compounds with TAAR1 antagonist; 2,400 compounds, 2% hits; in the data active = activation above about 37%;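 note: CHO cells stably expressing TAAR1 with calcium dye readout; 0% = DMSO vehicle and 100% = full agonist response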
# * hit, by the source's call; . = no result shown. Shown are actives, neighbours in structure and some others; about 3.4% of the full set was active somewhere.
SMILES,TAAR1 agonist,CHRM1 agonist,CHRM1 antagonist,TAAR1 antagonist,CHRM1 PAM,nonsel antag count,TAAR1 ant conf,Ga16 nonsel ag,TAAR1 ag counter
O=C(NCCN1CCC(n2c(=O)[nH]c3ccccc32)CC1)c1ccc(Cl)c(Cl)c1,5,.,.,10,.,.,.,.,.
CC1C(=O)N(Cc2cn(CCC3OCCCO3)nn2)CCS(=O)(=O)N1Cc1ccc(-c2ccc(Cl)cc2)cc1 (stereo unspecified),19,-2,12,87*,-9,45*,59*,16*,10
COC(=O)c1ccc(COc2ccccc2/C=C(\C#N)C(=O)Nc2ccc(C)cc2)cc1,0,-6,-5,-2,7,.,.,.,.
COc1ccc(C(=O)NCC2OCCc3ccccc32)cc1 (stereo unspecified),2,-3,-22,-7,2,.,.,.,.
CC(C)OCCCNC(=O)c1cc(-c2cccs2)nc2ccccc12,17,-4,12,57*,-5,31*,49,7,11
COc1ccc(OC)c(-c2cc(C(=O)Nc3ccccc3C(N)=O)c3ccccc3n2)c1,21,2,31,76*,-2,34*,54*,11,9
COc1ccc2nc(C)cc(SCC(=O)NNC(=O)COc3cccc4ccccc34)c2c1,19,0,22,71*,-12,46*,56*,9,8
O=C(CC(C(=O)c1ccccc1)c1ccccc1)c1ccccc1 (stereo unspecified),1,-4,21,67*,-12,23*,40,6,2
CCOC(=O)C1=C(C)NC(C)=C(C(=O)OCC)C1C(=O)OCC(=O)NC(C)C,16,0,17,60*,-14,23*,45,8,9
CC(C)[C@H](CN1CCC[C@H]1CN1C(N)=NC[C@@H]1Cc1ccccc1)N1C[C@@H](Cc2ccccc2)N(CCc2ccc(Cl)c(Cl)c2)C1=N,.,-11,14,.,-10,.,.,.,.
CN1CCN(C(=O)C(=O)c2cn(CC(=O)N3CCCCCC3)c3ccccc23)CC1,2,-4,-1,0,-3,.,.,.,.
CCCCC[C@@H](C)N1C[C@H](COCc2ccccc2)Oc2cc(N3CCC[C@H]3CO)ccc2S1(=O)=O,-2,.,.,-13,.,.,.,.,.
Cc1ccc(-c2[nH]ncc2/C=N/n2c(C)nc3ccccc3c2=O)cc1,11,2,-12,50*,15,23*,40,7,8
CCOC(=O)C1CSCCS(=O)(=O)N1Cc1ccccc1C (stereo unspecified),1,.,.,-8,.,.,.,.,.
O=C(Nc1ccccc1N1CCOCC1)c1cc(-c2ccncc2)nc2ccccc12,16,-2,34,63*,-14,27*,44,8,9
CC(=O)c1cccc(OCC(=O)Nc2ccccc2N2CCOCC2)c1,10,4,3,51*,3,19,38,7,7
N#Cc1ccccc1S(=O)(=O)N1CCN(CC(=O)Nc2ccccc2C(=O)NC2CC2)CC1,14,-2,9,56*,-10,24*,47,8,10
CC(=O)Nc1cccc(-c2csc(C(C)(O)c3cccc(F)c3)n2)c1 (stereo unspecified),3,-1,-6,-8,0,.,.,.,.
O=C1NC(=O)C2(CCOc3ccc(F)cc32)N1 (stereo unspecified),0,.,.,0,.,.,.,.,.
CCc1ccc(NC(=S)N(Cc2cccc(Br)c2)CC2CCC(C(=O)O)CC2)cc1 (stereo unspecified),8,-3,-8,61*,5,12,27,5,23
CCS(=O)(=O)N1CCN(c2ncnc3sc(C)c(C)c23)CC1,1,-2,-17,6,3,.,.,.,.
COc1ccc(N(CC(=O)Nc2cccc(C(C)=O)c2)S(=O)(=O)c2ccc(NC(C)=O)cc2)cc1,17,-3,7,61*,-7,35*,55*,11,12
C=CCN=C1NC(c2ccc(F)cc2)C(C(=O)OC)=C(C)N1Cc1ccccc1C(F)(F)F (stereo unspecified),8,.,.,1,.,.,.,.,.
Cc1cccc(N2CCN(C(=O)CCn3c(=O)[nH]c4ccsc4c3=O)CC2C)c1 (stereo unspecified),12,-2,14,60*,-10,23*,45,8,8
COc1ccc(-c2cc(C(=O)N3CCN(c4ncccn4)CC3)c3ccccc3n2)c(OC)c1,16,-1,30,74*,-15,31*,54*,8,9
SMILES,TAAR1 agonist,CHRM1 agonist,CHRM1 antagonist,TAAR1 antagonist,CHRM1 PAM,nonsel antag count,TAAR1 ant conf,Ga16 nonsel ag,TAAR1 ag counter
COC(=O)c1cc2ccccn2c2c(C(=O)OC)c(C(=O)OC)cc1-2,21,0,-9,62*,6,28*,49*,9,11
CC1(C)c2[nH]c3ccccc3c2C[C@@H]2C(=O)N(Cc3ccc(F)cc3)C(=O)N21,23,-4,19,67*,-8,34*,50*,7,10
CNC(=S)N/N=C/c1ccccc1Cl,8,-8,-6,-3,6,.,.,.,.
CCOc1ccc(/C=C2\SC(=O)N(CCNC(=O)C3COc4ccccc4O3)C2=O)cc1OC (stereo unspecified),9,-1,32,78*,-19,35*,47,9,4
COc1ccc(C2=CC(=O)C[C@H](c3ccc(F)cc3)C2)cc1OC,4,-7,25,92*,-17,16,51*,0,-3
Cc1ccc(C(=O)N2N=C(c3ccc(NS(C)(=O)=O)cc3)CC2c2cccs2)cc1 (stereo unspecified),6,-4,-10,-7,4,.,.,.,.
O=C(CCCC(=O)NN=Cc1ccccc1Cl)NN=Cc1ccccc1Cl,1,-4,-2,51*,-4,20,27,1,1
COc1cc(NC(=O)[C@@H]2CCCN(S(=O)(=O)c3cccc4cccnc34)C2)cc(OC)c1OC,20,-4,15,51*,-9,29*,40,8,5
